For series [1], the target named is T1, Corticotropin-releasing factor receptor 1 (Homo sapiens, UniProt P34998).
T1 sequence (P34998 whole entry): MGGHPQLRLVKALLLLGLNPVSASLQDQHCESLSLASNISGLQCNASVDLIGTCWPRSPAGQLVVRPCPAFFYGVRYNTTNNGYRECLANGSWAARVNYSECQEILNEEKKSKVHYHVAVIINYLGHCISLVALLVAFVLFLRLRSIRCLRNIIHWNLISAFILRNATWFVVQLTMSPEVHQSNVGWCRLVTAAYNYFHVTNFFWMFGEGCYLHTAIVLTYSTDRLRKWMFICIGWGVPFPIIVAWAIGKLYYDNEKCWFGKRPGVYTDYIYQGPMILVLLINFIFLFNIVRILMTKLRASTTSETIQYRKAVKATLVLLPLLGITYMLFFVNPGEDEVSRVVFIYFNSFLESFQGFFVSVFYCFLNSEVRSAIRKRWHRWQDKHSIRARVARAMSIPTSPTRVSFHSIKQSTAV
In words: Binding affinity for corticotropin-releasing factor-1 expressed in […] cells. Type of series: cell-based. In a few lines:
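Cloned human CRF1 receptor expressed in […] cells. Radiolabeled sauvagine used as ligand. Ki derived from dose–response curves over 1 nM to 10 μM. Values are the mean of three or more independent determinations.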

In series [2] the target is T1, Corticotropin-releasing factor receptor 1. Description: Inhibition of CRF stimulated cAMP production in CHO cells expressing CRF1 receptor. Type of series: functional, cell-based. For orientation: Changes in cAMP serve as a functional read-out for many G protein-coupled receptors.
Series [3] in a line: Concentration maximum in brain of rat was determined after 1 hr upon oral administration. Type of series: ADME, organism-based. Further details: route oral. In a few lines:
(§1)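 Male Sprague-Dawley rats given 10 mg/kg intravenously or orally. Plasma clearance, volume of distribution and terminal half-life taken from the iv arm. Plasma and brain Cmax taken after oral dosing. Oral bioavailability estimated. Brain exposure relative to plasma based on AUC (0–6 h).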

Series [4] in a line: Concentration maximum in plasma of rat was determined after 1 h upon oral administration. Format: ADME, organism-based. More on the design: route oral. In a few lines:
as §1

Series [5] is described as follows: Plasma clearance in rat was determined upon i.v. administration. Format: ADME, organism-based. The conditions noted are these: iv. In a few lines:
as §1

Series [6] in a line: Oral bioavailability in Rat upon oral administration. Format: ADME, organism-based. To be noted: in vivo. In a few lines:
as §1

The nature of series [7]: Terminal half life in rat was determined upon intravenous administration. To be noted: in vivo.
The nature of series [8]: Volume distribution in rat was determined upon intravenous administration. To be noted: in vivo.
Series [9] can be described thus: Terminal half life in rat was determined upon oral administration. Type of series: ADME, organism-based. To be noted: in vivo.

The source of these data is ChEMBL document CHEMBL1141137, “Design and synthesis of tricyclic imidazo[4,5-b]pyridin-2-ones as corticotropin-releasing factor-1 antagonists” (J Med Chem, 2005).

A word on the Ki: it is the dissociation constant of the complex between target and ligand, obtained from inhibition or displacement. In [1], `CCCC(CCC)N1CCn2nc(-c3ccc(Cl)cc3Cl)c3nc(C)cc1c32` showed an inhibition constant Ki of 4.5 nM.
In turn, `CCCC(CCC)N1CCn2c(=O)n(-c3ccc(C(F)(F)F)cc3)c3nc(C)cc1c32` displayed a Ki in series [1] of 17 nM.
The same measure, in the same setting: next, `CCCC(CCC)N1CCn2c(=O)n(-c3ccc(Cl)cc3Cl)c3nc(C)cc1c32`: 5.1 nM.
In [1], `CCCC(CCC)N1CCn2c(=O)n(-c3ccc(C(=O)OC)cc3)c3nc(C)cc1c32` showed a Ki of 920 nM.
In general, IC50 refers to the midpoint of a concentration-inhibition curve. A lower IC50 goes with higher potency. In general, Cmax refers to the maximum level reached in the sampled fluid or tissue. By clearance is commonly meant a measure of how efficiently the substance is removed, as volume per time. The term bioavailability denotes the share of a dose that reaches the circulation, judged against a reference dose that is usually intravenous. The low end stands for poor availability, the high end for good availability. A word on the half-life: it is the time in which the quantity being followed falls by half. Read a low half-life as fast loss. As usually defined, the Vd is a proportionality between amount in the body and measured concentration, not a real space. On to `CCCC(CCC)N1CCn2c(=O)n(-c3ccc(OC)cc3)c3nc(C)cc1c32`, for which the affinity in series [1], expressed as Ki, was 2 nM. This molecule had an IC50 in series [2] of 71 nM. For the same molecule, the peak concentration (Cmax) in series [3] was determined as 1180 ng/g; in [4] it was 356 ng/mL. The same molecule yielded a clearance in series [5] of 53.4 mL/min/kg. This molecule also gave a bioavailability in series [6] of 30%. Also, in series [7], the half-life came to 1.6 h. In series [8], this molecule yielded a Vd of 7.2 L/kg.
For the molecule `CCC(CC)N1CCn2c(=O)n(-c3ccc(OC)cc3C)c3nc(C)cc1c32`, the Ki in [1] was 20 nM.
`CCCC(CCC)N1CCn2c(=O)n(-c3ccc(C(C)C)cc3Br)c3nc(C)cc1c32` came in with a Ki in [1] of 1.1 nM.
With `CCCC(CCC)N1CCn2c(=O)n(-c3ccc(S(C)(=O)=O)cc3)c3nc(C)cc1c32`, the Ki in [1] was 460 nM.
`CCCC(CCC)N1CCn2c(=O)n(-c3ccccc3OC)c3nc(C)cc1c32` showed an inhibition constant (Ki) in series [1] of 44 nM.
Turning to `CCCC(CCC)N1CCn2c(=O)n(-c3cccc(OC)c3)c3nc(C)cc1c32`, the inhibitory constant (Ki) in [1] came to 130 nM.
As for `CCC(CC)N1CCn2c(=O)n(-c3ccc(C(F)(F)F)cc3)c3nc(C)cc1c32`, the Ki in series [1] came to 170 nM.
`CCC(CC)N1CCn2c(=O)n(-c3ccc(OC)cc3)c3nc(C)cc1c32`: the Ki in series [1] was 8 nM.
On to `CCCC(CCC)N1CCn2c(=O)n(-c3ccc(OC)nc3)c3nc(C)cc1c32`, for which the affinity in series [1], expressed as Ki, was 60 nM.
In series [1], `CCCC(CCC)N1CCn2c(=O)n(-c3ccc(OCC)cc3)c3nc(C)cc1c32` came in with an inhibition constant Ki of 140 nM.
`CCCC(CCC)N1CCn2c(=O)n(-c3ccc(Cl)cc3)c3nc(C)cc1c32` yielded an inhibitory constant (Ki) in [1] of 12 nM.
Still for that read-out and setting: under `CCCCN1CCn2c(=O)n(-c3ccc(OC)cc3)c3nc(C)cc1c32` stands 8800 nM; under `COc1ccc(-n2c(=O)n3c4c(cc(C)nc42)N(C(C)C)CC3)cc1`, more than 10000 nM.
`CCCC(CCC)N1CCn2c(=O)n(-c3ccc(Cl)cn3)c3nc(C)cc1c32` yielded an inhibition constant Ki in series [1] of 23 nM.
In series [1], `CCC(CC)N1CCn2c(=O)n(-c3ccc(Cl)cc3)c3nc(C)cc1c32` had a Ki of 58 nM.
Consider `COCC(COC)Nc1nc(C)nc2c(-c3ccc(Cl)cc3Cl)c(C)nn12`, for which, in series [9], the half-life was 16 h. In series [8], the Vd is 22 L/kg.
For `CCCCN(CC)c1nc(C)nc2c1c(C)cn2-c1c(C)cc(C)cc1C` [CP-154526], the T1/2 in series [9] was 51 h. Besides, the distribution volume (Vd) in [8] is 105 L/kg.
